The list is not random: actives were taken first. Their share in the collection is about 1.8%.
NOD2 RIPK2 PPI – blocks binding of human NOD2 to RIPK2. CHO BLA complementation NOD2-RIPK2, CCF4 ratio. inhibition, % at 4.98 µM. actives 0.38% (n = 360,000); in the data active = inhibition above about 21%
TLR4-MyD88 BLA – blocks binding of human TLR4 to MyD88 | O00206+Q99836 | HeLa CL3-4 TLR4/MyD88 BLA complementation, FRET ratio | inhibition, % at 8.4 µM | actives 0.18% (n = 200,000); in the data active = inhibition above about 25%
MC4R antagonist – antagonists of human melanocortin 4 receptor (MC4R). MC4R-expressing cells, MTII-stimulated cAMP, LANCE TR-FRET. inhibition, % at 6.5 µM. P32245. actives 0.48% (n = 360,000);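 active = inhibition above its plate's cutoff, the mean of tested wells on that plate plus 3 SD, cut at about 29% in these data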
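System: U2OS-MC4R stable cell line; Technique: Eu-cAMP/anti-cAMP TR-FRET, emission 671 nm; Repeats: single well per compound; Also added: Melanotan II; Dosing: one concentration, 6.5 µM nominal; Schedule: 30-min compound, 1-h challenge, 1-h detection, room temperature.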
MC4R ag barr – agonists of human melanocortin 4 receptor (MC4R) beta-arrestin. P32245. U2OS MC4R beta-arrestin complementation, luminescence; percent of melanotan II response, DMSO zero. activation, % at 8.9 µM. actives 0.98% (n = 360,000). AID 540308;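 active = activation above a per-plate cutoff, the mean activation of sample wells on that plate plus 3 SD, cut at about 8% in these data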
TLR9-MyD88 block – blocks human TLR9 binding to MyD88; Q9NR96+Q99836; CHO BLA complementation TLR9-MyD88, CCF4 FRET ratio; inhibition, % at 4.98 µM; actives 0.21% (n = 340,000);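 active = inhibition above the mean over all tested compounds plus 3 SD, cut at about 21% in these data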
cAMP nonselect – counter-screen for MC4R antagonists: nonselective cAMP signaling inhibitors | shares compounds with MC4R antagonist | parental U2OS, forskolin cAMP, LANCE TR-FRET | inhibition, % at 6.5 µM | actives 26% (n = 1,600) | AID 602193;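 active = mean inhibition over triplicates above the low-control well mean plus 3 SD, set per campaign, cut at about 13% in these data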;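 note: signal is single emission at 671 nm which falls as cellular cAMP rises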
MC4R cAMP antag – human MC4R cAMP antagonism confirmation | actives 27% (n = 1,600) | inhibition, % at 6.5 µM | MC4R-expressing cells, MTII-stimulated cAMP, TR-FRET | shares compounds with MC4R antagonist; in the data active = inhibition above about 29%
MC4R barr conf – human MC4R beta-arrestin agonism confirmation. shares compounds with MC4R ag barr. activation, % at 8.9 µM. U2OS MC4R beta-arrestin recruitment, luminescence; scaled DMSO 0%, Melanotan II 100%. actives 31% (n = 2,400);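 active = mean activation across replicates above the hit cutoff set in the earlier primary screen, cut at about 8% in these data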
MOR-DOR barr ag – counter-screen for MC4R agonists: agonists of mu-delta opioid heterodimer. shares compounds with MC4R ag barr. U2OS PathHunter beta-arrestin, beta-gal luminescence; percent of deltorphin B response, DMSO zero. activation, % at 9.2 µM. actives 5.8% (n = 2,400). AID 602194;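 active = mean activation across replicates exceeds the hit threshold derived in the earlier primary screen, cut at about 18% in these data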
Target sequence (P35372 whole entry, looked up): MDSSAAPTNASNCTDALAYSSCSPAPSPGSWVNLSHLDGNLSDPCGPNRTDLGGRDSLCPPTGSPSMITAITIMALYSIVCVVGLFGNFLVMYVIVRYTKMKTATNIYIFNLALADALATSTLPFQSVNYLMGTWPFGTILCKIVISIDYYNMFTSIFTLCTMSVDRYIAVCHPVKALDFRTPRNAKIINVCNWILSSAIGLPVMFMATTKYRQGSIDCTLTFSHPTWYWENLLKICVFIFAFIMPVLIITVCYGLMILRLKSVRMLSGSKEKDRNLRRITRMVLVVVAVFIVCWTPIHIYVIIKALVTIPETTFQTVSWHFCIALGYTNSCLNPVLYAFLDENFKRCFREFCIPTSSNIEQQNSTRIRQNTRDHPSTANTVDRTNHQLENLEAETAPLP
Target sequence (P41143 whole entry, looked up): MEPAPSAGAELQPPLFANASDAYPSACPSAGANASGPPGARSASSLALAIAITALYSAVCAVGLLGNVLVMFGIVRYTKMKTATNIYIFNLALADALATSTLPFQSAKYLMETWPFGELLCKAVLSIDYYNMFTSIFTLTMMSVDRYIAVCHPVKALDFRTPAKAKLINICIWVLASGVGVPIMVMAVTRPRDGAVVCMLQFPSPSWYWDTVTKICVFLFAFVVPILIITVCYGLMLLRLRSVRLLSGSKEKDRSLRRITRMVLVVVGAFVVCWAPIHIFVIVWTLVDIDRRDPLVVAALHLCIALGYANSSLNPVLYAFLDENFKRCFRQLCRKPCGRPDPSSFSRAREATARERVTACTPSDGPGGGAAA
NOD2-RIPK2 conf – NOD2-RIPK2 interaction inhibition confirmed | CHO cells, NOD2-RIPK2 BLA complementation, CCF4 FRET | actives 70% (n = 1,200) | shares compounds with NOD2 RIPK2 PPI | inhibition, % at 4.98 µM | AID 624370;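 active = mean inhibition across replicates above a set limit taken from the earlier primary screen, cut at about 21% in these data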
BLA counter – hits BLA reporter in NOD2-RIPK2 inhibitor counterscreen; shares compounds with NOD2 RIPK2 PPI; CHO BLA reporter, CCF4 FRET ratio; inhibition, % at 4.98 µM; actives 57% (n = 1,200);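 active = mean inhibition above the low-control mean inhibition plus three low-control SD, cut at about 11% in these data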
Each line names hits and unclear results; the compound was inactive in the other large screens (follow-up assays come after a bar, where shown).

Cc1cc2oc(=O)cc(-c3cc4ccccc4o3)c2cc1OC(=O)N(C)C	MC4R ag barr 17 (no result: TLR4-MyD88 BLA) | MC4R barr conf inactive | MOR-DOR barr ag inactive
CN(C)CCN=Cc1c(O)n(-c2cccc(C(F)(F)F)c2)c(=O)[nH]c1=O	none
COc1ccc(CN2Cc3cnnn3-c3ccccc3C2C#N)cc1 (stereo unspecified)	NOD2 RIPK2 PPI 45, MC4R antagonist 32 (no result: TLR4-MyD88 BLA) | cAMP nonselect inactive | MC4R cAMP antag inactive | NOD2-RIPK2 conf inactive | BLA counter inactive
C=CCn1c(O)c(/C(C)=N/N2CCN(C)CC2)c(=O)[nH]c1=O	none (no result: TLR4-MyD88 BLA)
CC(C)CN1Cc2cc(-c3cccc(F)c3)ccc2-n2nncc2C1	none (no result: TLR4-MyD88 BLA, MC4R antagonist, MC4R ag barr, TLR9-MyD88 block)
CCOC(=O)[C@]12Cc3cc(Cl)ccc3[C@H]1N(C)C(=O)c1ccccc12	none (no result: TLR4-MyD88 BLA, MC4R antagonist, MC4R ag barr, TLR9-MyD88 block)
COc1ccc2oc3c(c2c1)NC(=O)CN=C3c1ccccc1	MC4R antagonist 31 | cAMP nonselect inactive | MC4R cAMP antag inactive
COc1ccc(CCNC2CCCCC2)cc1	none
CCCCC(=O)N/N=C/c1c(O)n(-c2cccc3ccccc23)c(=O)[nH]c1=O	none (no result: TLR4-MyD88 BLA)
O=c1[nH]cnc2nc(-c3ccc(N(CCCl)CCCl)cc3)[nH]c12	MC4R ag barr 9.8 (no result: TLR4-MyD88 BLA) | MC4R barr conf 13 | MOR-DOR barr ag 19
O=C1CN=C(c2ccccc2)c2ccccc2N1	none (no result: TLR4-MyD88 BLA)
CC12C=CC(=O)CC1CCC1C2CCC2(C)C(O)C(O)CC12 (stereo unspecified)	none (no result: TLR4-MyD88 BLA)
CC1CC(C)CC(C)C(O)C(C#N)=CC=CCC(C2CCCC2C(=O)O)OC(=O)CC(O)C(C)C1 (stereo unspecified)	NOD2 RIPK2 PPI 30 (no result: TLR4-MyD88 BLA) | NOD2-RIPK2 conf 28 | BLA counter inactive
C=CCOC(=O)COc1cc(C)cc2oc(=O)c3c(c12)CCC3	MC4R ag barr 11 | MC4R barr conf 9.0 | MOR-DOR barr ag inactive
COc1ccc(C2=CC(c3ccc(OC)c(OC)c3)c3c(c4ccccc4oc3=O)O2)cc1OC (stereo unspecified)	none (no result: TLR4-MyD88 BLA)
CCOC(=O)[C@]12Cc3cc(OC)ccc3[C@H]1N(C1CCCCC1)C(=O)c1ccccc12	NOD2 RIPK2 PPI 50 (no result: TLR4-MyD88 BLA, MC4R antagonist, MC4R ag barr, TLR9-MyD88 block) | NOD2-RIPK2 conf 62 | BLA counter inactive
C[C@]12CCC3C(CC[C@H]4C[C@@H](O)CC[C@]34C)C1C/C(=N/O)[C@@H]2O (stereo partly specified)	none (no result: TLR4-MyD88 BLA)
CCCCOC(=O)COc1cc(C)cc2oc(=O)c3c(c12)CCC3	none
COc1ccc(C[C@H]2NC[C@H](O)[C@H]2OC(C)=O)cc1	NOD2 RIPK2 PPI 26 (no result: TLR4-MyD88 BLA) | NOD2-RIPK2 conf 29 | BLA counter inactive
COC(=O)C1=C(c2ccc3ccccc3c2)C[C@@H]2CC[C@H]1N2C	none (no result: TLR4-MyD88 BLA)
CCCCCN1C(=O)c2cc(OC)ccc2[C@@]2(C(=O)OCC)Cc3cc(Cl)ccc3[C@@H]12	NOD2 RIPK2 PPI 46 (no result: TLR4-MyD88 BLA, MC4R antagonist, MC4R ag barr, TLR9-MyD88 block) | NOD2-RIPK2 conf 44 | BLA counter inactive
O=C1CN=C(c2ccc(Cl)cc2)c2oc3ccccc3c2N1	MC4R ag barr 11 (no result: TLR4-MyD88 BLA, TLR9-MyD88 block) | MC4R barr conf inactive | MOR-DOR barr ag inactive
COC(=O)C1=C(c2cccc(OCc3ccccc3)c2)C[C@@H]2CC[C@H]1N2C(=O)NCc1ccc(C(F)(F)F)cc1	none (no result: TLR4-MyD88 BLA)
C=C1C(=O)OC2CC3(C)OC3C3OC3C3=CC(OC3=O)C12 (stereo unspecified)	NOD2 RIPK2 PPI 44, MC4R antagonist 43 (no result: TLR4-MyD88 BLA, TLR9-MyD88 block) | cAMP nonselect 19 | MC4R cAMP antag 33 | NOD2-RIPK2 conf 67 | BLA counter 18
CC12CCC3C(CC=C4CC(O)CCC43C)C1C/C(=C\c1cccc(F)c1)C2=O (stereo unspecified)	MC4R ag barr 14 | MC4R barr conf inactive | MOR-DOR barr ag inactive
COC(=O)C1=C(C(=O)OC)C2OC1c1cc3ccccc3cc12	NOD2 RIPK2 PPI 88 (no result: TLR4-MyD88 BLA) | NOD2-RIPK2 conf 86 | BLA counter 19
Cc1ccc(NC2=NCCCS2)cc1Cl	none (no result: TLR4-MyD88 BLA)
CCOC(=O)[C@]12Cc3cc(Cl)ccc3[C@H]1N(C(C)C)C(=O)c1ccccc12	NOD2 RIPK2 PPI 30 (no result: TLR4-MyD88 BLA, MC4R antagonist, MC4R ag barr, TLR9-MyD88 block) | NOD2-RIPK2 conf 67 | BLA counter inactive
CN1Cc2cnnn2-c2ccccc2C1C#N (stereo unspecified)	none (no result: TLR4-MyD88 BLA)
CC(=O)OC1(c2ccccc2)CCN(C)CC1(C)C (stereo unspecified)	none
C=C1C(=O)OC2CC3(C)OC3CCC(C)=CC(OC(C)=O)C12 (stereo unspecified)	none (no result: TLR4-MyD88 BLA)
CCOC(=O)[C@]12Cc3cc(Cl)ccc3[C@H]1N(C1CCCCC1)C(=O)c1ccccc12	NOD2 RIPK2 PPI 66 (no result: TLR4-MyD88 BLA, MC4R antagonist, MC4R ag barr, TLR9-MyD88 block) | NOD2-RIPK2 conf 68 | BLA counter inactive
Cc1c(/C=C2/CC3C4CC=C5CC(O)CCC5(C)C4CCC3(C)C2=O)cnn1C (stereo unspecified)	none (no result: NOD2 RIPK2 PPI, MC4R antagonist, MC4R ag barr, TLR9-MyD88 block)
CCOC(=O)c1c(-n2c(C)cc(C=C3C(=O)NC(=O)NC3=O)c2C)sc2c1CCCC2	MC4R antagonist 30 | cAMP nonselect inactive | MC4R cAMP antag inactive
COc1ccc(C(CNC(=O)c2ccc3c(c2)CCC3)N(C)C)cc1 (stereo unspecified)	none (no result: TLR4-MyD88 BLA)
N#CC1c2ccccc2-n2nncc2CN1Cc1cc(Cl)cc(Cl)c1 (stereo unspecified)	NOD2 RIPK2 PPI 59 (no result: TLR4-MyD88 BLA) | NOD2-RIPK2 conf 43 | BLA counter inactive
CCOC(=O)[C@]12Cc3cc(OC)ccc3[C@H]1N(C)C(=O)c1ccccc12	none (no result: TLR4-MyD88 BLA, MC4R antagonist, MC4R ag barr, TLR9-MyD88 block)
CC1(C)CC[C@]2(C)CC[C@]3(C)C4C[C@@H]5OO[C@@]6(O5)C(CCCC6(C)C)[C@]4(C)CC[C@@]3(C)C2C1 (stereo partly specified)	none (no result: TLR4-MyD88 BLA)
CCCCn1nnnc1C(c1cccs1)N1CCC2(CC1)C(=O)NCN2c1ccccc1 (stereo unspecified)	none (no result: TLR4-MyD88 BLA, MC4R antagonist, MC4R ag barr, TLR9-MyD88 block)
